# Assay outcomes deposited in PubChem by several laboratories.
# Many of the other results were omitted from the sample, so hits are more common in it than they were.
# Dynein transport: dynein cargo transport inhibition; AID 1381; 3617.4 mouse cells, GR-EGFP nuclear translocation imaging; test concentration mostly 20 µM; stimulated with dexamethasone, 1 µM; hits give low values; z-score, hits read low; 220,000 compounds, 0.47% hits;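 active = plate z-score of nuclear minus cytoplasmic receptor signal below a set negative limit, without overly bright fluorescence or cell loss, cut at about -3.5 in these data, passing the limit was not always enough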;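 also: z-score of nuclear minus cytoplasmic ring GR-EGFP intensity difference per well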
#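 medium = tetracycline-free induction medium containing charcoal-stripped FBS | also added = 1.0 µM final dexamethasone stimulus | schedule = 48 h induction, 1 h compound, 30 min dex at 37 °C | technique = fixed, Hoechst-stained cells imaged at 10x for EGFP | measure = GR-EGFP nuclear translocation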
# CHOP inh: blocks CHOP induction under ER stress; CHO-K1 CHOP-promoter luciferase, tunicamycin-induced, 15-18 h; inhibition, % at 10 µM; 220,000 compounds, 3.8% hits;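 active = compounds that reduced the stress-induced luciferase reporter signal by more than about 70% of percent inhibition, limit read from the data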
# XBP1 UPR activ: adaptive UPR (XBP1) activation; 330,000 compounds, 0.33% hits; CHO-XBP1 luciferase reporter, IRE1-XBP1 UPR activation, luminescence; percent of tunicamycin response, DMSO as zero; activation, % at 20 µM; AID 463104;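 active = versus positive control, 20 µM dose yields 30% or more activation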
#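 Material – CHO cell line with stable XBP1 luciferase reporter · Buffer or medium – F12 plus 10% FBS · Compound – single point, 20 µM final compound, 1% DMSO · Schedule – 16-18 h cell attachment at 37 °C, then 6 h compound exposure · Signal – Steady-Glo luminescence read · Benchmarks – high control tunicamycin 10 µg/mL final, low control DMSO vehicle only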
# UPR CHOP act: activators of apoptotic arm of unfolded protein response (CHOP). CHO-CHOP luciferase reporter, UPR activation, luminescence; percent of tunicamycin response over DMSO baseline. AID 449763. 330,000 compounds, 0.34% hits. activation, % at 10 µM;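 active = at 10 µM dose, activation of 40% or more, normalized to positive control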
#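 System: CHO-CHOP luciferase reporter cell line | Buffer or medium: F12 medium containing 10% fetal bovine serum | Doses: One dose, 10 µM in 0.5% DMSO | Times: 6 h compound exposure at 37 °C after overnight seeding | Signal: Luciferase luminescence | Read-out: % activation vs tunicamycin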
# Beta2AR agonist: activates human beta-2 adrenergic receptor causing internalization. P07550. response, % (no concentration beside the values). Am2.2-beta2AR cells, FAP receptor internalization, flow cytometry. 340,000 compounds, 0.43% hits. AID 504454;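 active = response above a set limit, near 3 SD of response in nonfluorescent compounds, cut at about 42% in these data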
# Target sequence (P07550 whole entry, looked up): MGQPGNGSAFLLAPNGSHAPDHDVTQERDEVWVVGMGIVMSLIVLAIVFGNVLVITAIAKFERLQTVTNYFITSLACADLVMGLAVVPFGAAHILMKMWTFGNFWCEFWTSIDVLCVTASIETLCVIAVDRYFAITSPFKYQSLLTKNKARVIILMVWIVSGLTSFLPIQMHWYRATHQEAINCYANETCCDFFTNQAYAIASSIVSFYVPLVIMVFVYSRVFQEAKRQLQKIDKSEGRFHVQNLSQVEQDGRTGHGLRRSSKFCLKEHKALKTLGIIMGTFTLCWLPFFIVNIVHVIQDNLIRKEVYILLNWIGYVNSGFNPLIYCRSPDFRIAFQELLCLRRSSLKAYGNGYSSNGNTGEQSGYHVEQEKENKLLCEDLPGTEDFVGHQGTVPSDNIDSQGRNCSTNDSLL
# pCIP destab: p/CIP protein destabilization | F442A p/CIP-EGFP cells, EGFP fluorescence, 16 h | decrease of EGFP signal, % at 10 µM | 290,000 compounds, 0.01% hits | AID 1984;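 active = EGFP signal decrease of at least 30% at 10 µM or well 3 SD below plate mean, unless failing retest; inactive = the rest, including hits failing retest or dose response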
# CHOP confirm: confirmation of CHOP induction inhibitors. CHO-CHOP promoter luciferase reporter, tunicamycin-induced, luminescence. shares compounds with CHOP inh. inhibition, % at 10 µM. 2,100 compounds, 45% hits. AID 504437;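 active = mean of three repeat readings of reporter signal inhibition above a set limit, cut at about 70% in these data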
# A number is an active result; – = inactive; · = no result given.
SMILES,Dynein transport,CHOP inh,XBP1 UPR activ,UPR CHOP act,Beta2AR agonist,pCIP destab,CHOP confirm
O=C(NCCc1ccccc1)C1CCC(CNc2nc(=S)[nH]c3ccccc23)CC1 (stereo unspecified),–,104,–,–,–,–,–
Cn1c(=O)cc(SCC(=O)NCCC2=CCCCC2)c2ccc(Cl)cc21,–,97,–,–,–,–,90
Cc1noc(C)c1COc1ccccc1C(=O)NCCOc1ccccc1,·,·,–,–,–,·,·
CCC/C(=N\NC(=O)C1CC1)c1ccc(Br)cc1,·,·,–,–,–,–,·
COc1cc(CCC(=O)NCc2ccc(F)cc2)cc(OC)c1OC,·,·,–,–,–,–,·
O=C(CSc1nc(-c2ccccc2)c(-c2ccccc2)[nH]1)Nc1ccc2c(c1)OCO2,–,102,–,–,–,–,–
Cc1cc(C(=O)N/N=C/c2ccc(-c3cccc(Cl)c3Cl)o2)n[nH]1,–,101,–,–,–,–,73
O=S(=O)(Nc1ccc(-c2csc(-c3ccccc3)n2)cc1)c1ccc(F)cc1,–,105,–,–,–,–,–
COc1ccc(CCc2nnc(CCC(=O)NCc3ccc4ncccc4c3)o2)cc1,–,–,–,–,–,–,·
CCCc1nc(N2CCOCC2)c(C#N)c2c1CCCC2,–,–,–,–,–,–,·
CN1CC(c2ccccc2)C2(SC(=S)N(Cc3ccco3)C2=O)C12C(=O)Nc1ccccc12 (stereo unspecified),–,101,–,–,–,–,84
CCCCCC1CC(CC(=O)Nc2ccc([N+](=O)[O-])cc2)C(=O)O1 (stereo unspecified),–,101.2,–,–,–,–,103.5
c1ccc(C2CCC3(CC2)Oc2ccccc2C2CC(c4cccnc4)=NN23)cc1 (stereo unspecified),–,–,–,–,·,–,·
Cc1cc(O)c(Sc2ncn[nH]2)cc1NS(=O)(=O)c1ccc(Cl)cc1,·,·,–,–,–,·,·
CCOC(=O)c1c(NC(=O)CC(C)C)sc(C(C)=O)c1C,–,–,–,–,–,–,·
COc1ccc(S(=O)(=O)Nc2ccccc2)cc1,·,·,–,–,–,·,·
COc1ccc(-c2csc(-n3ncc(-c4ccccn4)c3N)n2)cc1,–,–,–,–,–,–,·
CC(C)(C)c1cc(CCC(=O)NN)cc(C(C)(C)C)c1O,–,–,–,–,–,–,·
CCC(C)NC(=O)c1cn(C)c(=O)c2cc(OC)c(OC)cc12 (stereo unspecified),–,–,–,–,–,–,·
COC(=O)c1c(NC(=O)C2CC2)sc(C(=O)Nc2ccccc2)c1C,–,–,–,–,–,–,·
CCCS(=O)(=O)N1CCCC(C(=O)Nc2ccc3c(c2)CCC3)C1 (stereo unspecified),·,·,–,–,–,–,·
CC(C)(C)c1cc(NC(=O)Nc2ccc(Cl)cc2Cl)no1,–,96,–,–,–,–,–
FC(F)Sc1ccc(NC(=S)NCC2CCCCC2)cc1,–,106,–,–,–,–,–
N#Cc1c(NCCN)nc(-c2ccccc2)c2c1CCCC2,–,108,–,–,–,–,–
CC(O)COc1ccc(/C(=N/O)c2ccccc2)cc1 (stereo unspecified),–,–,–,–,–,–,·
SMILES,Dynein transport,CHOP inh,XBP1 UPR activ,UPR CHOP act,Beta2AR agonist,pCIP destab,CHOP confirm
COc1ccc(CCN2CC(C(=O)NCCc3ccc(C(F)(F)F)cc3)CCC2=O)cc1 (stereo unspecified),·,·,–,–,–,–,·
COC(=O)c1cccc(NC(=O)NC23CC4CC(CC(C4)C2)C3)c1,–,101,–,–,–,–,–
CCOCCCN1CC(=O)N2[C@@H](Cc3c([nH]c4ccccc34)C2(C)C)C1=O,·,·,–,–,–,–,·
CCCCCC1CC(CC(=O)O)C(=O)O1 (stereo unspecified),–,–,–,–,–,–,·
CCc1nnc(NC(=O)c2sc3nc4c(cc3c2N)CCCCCC4)s1,–,105,–,–,–,–,–
Cc1ccc(N=Cc2cc3c(cc2O)OC(N)=C(C#N)C3c2ccccc2)cc1 (stereo unspecified),–,99,–,–,–,–,82
O=C(Nc1ccc([N+](=O)[O-])cc1)Nc1nc(-c2ccc(Cl)s2)cs1,–,107,·,·,–,–,83
Nc1cc(Cl)ccc1Oc1ccc(Cl)cc1,–,96.1,–,–,–,–,134.1
Cc1[nH]c2ccccc2c1C(=O)C(=O)NCc1ccncc1,·,·,·,·,–,·,·
COc1ccc(NC(=O)CN(C)C(=O)c2cccc(S(=O)(=O)Nc3ccccc3Cl)c2)cc1,·,·,–,–,–,·,·
COc1ccc(/C(=N/O)C(C)(C)NO)cc1,–,99.5,–,–,–,–,–
N#Cc1ccc(-c2ccccc2)nc1SCC(=O)c1cccc(Cl)c1,–,–,–,–,–,–,·
Cc1n[nH]c(C)c1CCc1nc2c3ccccc3nc(SCC(=O)Nc3ccccc3F)n2n1,–,98,–,–,–,–,–
Cc1ccc(C2CC2c2n[nH]c(=S)n2-c2ccc(C)cc2)cc1 (stereo unspecified),–,100,–,–,–,–,–
Cc1ccc2ncccc2c1NC(=S)NC(=O)c1ccccc1,–,–,–,–,–,–,·
CCOC(=O)c1c(NC(=O)Nc2ccc(Cl)cc2)sc(C)c1C,–,–,–,–,–,–,·
CN1/C(=C/C(=O)c2nc(S(C)(=O)=O)ncc2Cl)C(C)(C)c2ccccc21,–,·,–,–,48.0,–,116.8
CC(=O)Nc1ccc(S(=O)(=O)N(Cc2cccnc2)Cc2cc3ccc(C)cc3[nH]c2=O)cc1,·,·,–,–,–,–,·
O=C(NNc1ccc(C2CCCCC2)cc1)C(O)(c1ccccc1)c1cccs1 (stereo unspecified),–,106,–,–,–,–,–
Cc1ccc(NC(=O)COC(=O)/C=C/c2c(C)nn(-c3ccc(F)cc3)c2Cl)cc1F,–,–,–,–,–,–,·
CSc1nsc(SCC(=O)Nc2ccc(C(=O)O)cc2)n1,·,·,–,–,–,–,·
Cc1cc2ncn(-c3ncnc4sc5c(c34)CCC(C)C5)c2cc1C (stereo unspecified),–,97,–,–,–,–,–
COc1ccccc1N1CCN(C2CCCN(C(=O)CN3CCCC3=O)C2)CC1 (stereo unspecified),·,·,–,–,–,–,·
CCOC(=O)c1c(S(=O)(=O)N(C)Cc2ccco2)c(C)n(C)c1C,·,·,–,–,–,–,·
O=S(=O)(Nc1ccc(Cc2ccncc2)cc1)c1ccc(Cl)c(Cl)c1,–,103,–,–,–,–,–
CC(C)C[C@H](NC(=O)OC(C)(C)C)c1nnc(SCC(=O)Nc2ccc(Br)cc2)o1,–,100,–,–,–,–,132
